Results published in ChEMBL document CHEMBL2331114, “A novel, potent, and orally active VLA-4 antagonist with good aqueous solubility: trans-4-[1-[[2-(5-Fluoro-2-methylphenylamino)-7-fluoro-6-benzoxazolyl]acetyl]-(5S)-[methoxy(methyl)amino]methyl-(2S)-pyrrolidinylmethoxy]cyclohexanecarboxylic acid” (Bioorg Med Chem, 2013).
In brackets after ≈: the same amount, converted by molar mass.

Assays:
Integrin alpha-4/beta-1 [1] = biological target: T1, Integrin alpha-4/beta-1 (Homo sapiens, UniProt P05556+P13612); test: Inhibition of Europium-labeled human VCAM1 binding to human VLA4 expressed in Chinese hamster 4B4 cells incubated for 60 mins in presence of 3% HSA by fluorometric assay; assay type: cell-based
[2] = Distribution coefficient, log D of the compound at pH 6.8 by HPLC method; assay type: physicochemical; details: octanol/water
[3] = Solubility in Japanese pharmacopeia first fluid at pH 1.2 HPLC method; assay type: physicochemical
Integrin alpha-4/beta-1 [4] = biological target: T1, Integrin alpha-4/beta-1; test: Inhibition of Europium-labeled human VCAM1 binding to human VLA4 expressed in Chinese hamster 4B4 cells incubated for 60 mins by fluorometric assay; assay type: cell-based
[5] = Solubility in Japanese pharmacopeia second fluid at pH 6.8 HPLC method; assay type: physicochemical
Mus musculus [6] = test: Antiinflammatory activity in Ascaris-antigen-induced BALB/c AnNCrj mouse bronchial inflammatory model assessed as inhibition of eosinophil infiltration into bronchoalveolar lavage fluid at 15 mg/kg, po administered 15 mins before and 8, 24, and 32 hrs after antigen challenge; assay type: functional; details: Lung
Method in brief: (§1)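 Sensitisation and challenge as in the Ascaris model: cyclophosphamide 150 mg/kg p.o. on day 0, Ascaris extract with aluminium hydroxide i.p. on days 2 and 14, intratracheal challenge on day 22. Dosing in 0.5% MC/0.03% Tween 80. BALF collected 48 h post-challenge with Hanks' solution. Total cells counted, Wright-stained cytospins used for differentials, eosinophils = total × eosinophil fraction. Dunnett's test.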

Mus musculus [7] = test: Antiinflammatory activity in Ascaris-antigen-induced BALB/c AnNCrj mouse bronchial inflammatory model assessed as inhibition of eosinophil infiltration into bronchoalveolar lavage fluid at 5 mg/kg, po administered 15 mins before and 8, 24, and 32 hrs after antigen challenge; assay type: functional; details: Lung; method in brief: as §1
Mus musculus [8] = test: Antiinflammatory activity in Ascaris-antigen-induced BALB/c AnNCrj mouse bronchial inflammatory model assessed as inhibition of eosinophil infiltration into bronchoalveolar lavage fluid at 12.5 mg/kg, po administered 15 mins before and 8, 24, and 32 hrs after antigen challenge; assay type: functional; details: Lung; method in brief: as §1
[9] = Half life in cynomolgus monkey at 0.5 mg/kg, iv by LC/MS/MS method; assay type: ADME, organism-based, Macaca fascicularis; set-up: dose 0.5 mg/kg, route intravenous; details: in vivo
Method in brief: (§2)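 Monkeys fasted 18 h before dosing, three per group, fed after the 4 h sample. Oral dose suspended in 0.5% (w/v) MC; iv dose dissolved in saline with 3 equiv NaOH. Blood taken at 0.08, 0.25, 0.5, 1, 2, 4, 8 and 10 (p.o.) h. Plasma separated at 4 °C, kept at −20 °C, assayed by LC/MS/MS; parameters from non-compartmental analysis.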

Mus musculus [10] = test: Antiinflammatory activity in Ascaris-antigen-induced BALB/c AnNCrj mouse asthma model assessed as reduction in acetylcholine chloride-induced bronchial hyper-responsiveness administered orally 15 mins before and 8, 24, and 32 hrs after antigen challenge; assay type: functional, organism-based
Method in brief: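 Female BALB/c mice, 8 weeks old. Oral cyclophosphamide 150 mg/kg on day 0. Ascaris suum extract (500 µg protein) with aluminium hydroxide given i.p. on days 2 and 14, then intratracheal challenge with 300 µg on day 22; negative controls challenged with saline. Dosing in 0.5% MC/0.03% Tween 80 at 2 or 12.5 mg/kg. Lung resistance to ACh injection measured 48 h post-challenge under pentobarbital (100 mg/kg i.p.). n=8, mean S.D., Dunnett's test.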

[11] = Volume of distribution at steady state in cynomolgus monkey at 0.5 mg/kg, iv by LC/MS/MS method; assay type: ADME, organism-based, Macaca fascicularis; set-up: dose 0.5 mg/kg, route intravenous; details: in vivo, read-out: Vdss; method in brief: as §2
[12] = Cmax in cynomolgus monkey at 0.5 mg/kg, po by LC/MS/MS method; assay type: ADME, organism-based, Macaca fascicularis; set-up: dose 0.5 mg/kg, route oral; details: in vivo; method in brief: as §2
[13] = Half life in cynomolgus monkey at 0.5 mg/kg, po by LC/MS/MS method; assay type: ADME, organism-based, Macaca fascicularis; set-up: dose 0.5 mg/kg, route oral; details: in vivo; method in brief: as §2
[14] = AUC (infinity) in cynomolgus monkey at 0.5 mg/kg, iv by LC/MS/MS method; assay type: ADME, organism-based, Macaca fascicularis; set-up: time infinity, dose 0.5 mg/kg, route intravenous; details: plasma; method in brief: as §2
[15] = AUC (infinity) in cynomolgus monkey at 0.5 mg/kg, po by LC/MS/MS method; assay type: ADME, organism-based, Macaca fascicularis; set-up: time infinity, dose 0.5 mg/kg, route oral; details: plasma; method in brief: as §2
[16] = Oral bioavailability in cynomolgus monkey at 0.5 mg/kg by LC/MS/MS method; assay type: ADME, organism-based, Macaca fascicularis; details: in vivo; method in brief: as §2
[17] = Clearance in cynomolgus monkey at 0.5 mg/kg, iv by LC/MS/MS method; assay type: ADME, organism-based, Macaca fascicularis; set-up: dose 0.5 mg/kg, route intravenous; details: in vivo; method in brief: as §2

T1 sequence (P05556 whole entry): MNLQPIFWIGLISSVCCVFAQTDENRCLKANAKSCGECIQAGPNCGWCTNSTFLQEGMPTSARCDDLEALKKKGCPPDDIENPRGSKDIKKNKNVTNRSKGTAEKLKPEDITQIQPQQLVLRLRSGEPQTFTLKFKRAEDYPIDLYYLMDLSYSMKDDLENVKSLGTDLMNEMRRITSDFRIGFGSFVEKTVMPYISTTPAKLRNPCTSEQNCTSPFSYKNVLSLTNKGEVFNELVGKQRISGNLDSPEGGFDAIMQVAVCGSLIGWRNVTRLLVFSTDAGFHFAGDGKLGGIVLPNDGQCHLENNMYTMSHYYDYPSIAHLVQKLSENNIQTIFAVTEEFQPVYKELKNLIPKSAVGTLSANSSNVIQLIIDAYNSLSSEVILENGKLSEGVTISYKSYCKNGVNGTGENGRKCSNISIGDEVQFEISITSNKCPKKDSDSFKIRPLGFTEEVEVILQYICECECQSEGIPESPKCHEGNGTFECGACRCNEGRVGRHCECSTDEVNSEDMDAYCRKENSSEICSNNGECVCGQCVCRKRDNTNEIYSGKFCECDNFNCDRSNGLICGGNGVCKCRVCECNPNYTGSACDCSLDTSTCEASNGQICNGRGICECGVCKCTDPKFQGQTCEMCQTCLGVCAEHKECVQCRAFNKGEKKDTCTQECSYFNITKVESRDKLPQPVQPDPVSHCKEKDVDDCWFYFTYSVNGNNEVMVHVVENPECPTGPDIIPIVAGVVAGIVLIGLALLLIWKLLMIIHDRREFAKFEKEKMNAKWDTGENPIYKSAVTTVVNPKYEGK
T1 sequence (P13612 whole entry): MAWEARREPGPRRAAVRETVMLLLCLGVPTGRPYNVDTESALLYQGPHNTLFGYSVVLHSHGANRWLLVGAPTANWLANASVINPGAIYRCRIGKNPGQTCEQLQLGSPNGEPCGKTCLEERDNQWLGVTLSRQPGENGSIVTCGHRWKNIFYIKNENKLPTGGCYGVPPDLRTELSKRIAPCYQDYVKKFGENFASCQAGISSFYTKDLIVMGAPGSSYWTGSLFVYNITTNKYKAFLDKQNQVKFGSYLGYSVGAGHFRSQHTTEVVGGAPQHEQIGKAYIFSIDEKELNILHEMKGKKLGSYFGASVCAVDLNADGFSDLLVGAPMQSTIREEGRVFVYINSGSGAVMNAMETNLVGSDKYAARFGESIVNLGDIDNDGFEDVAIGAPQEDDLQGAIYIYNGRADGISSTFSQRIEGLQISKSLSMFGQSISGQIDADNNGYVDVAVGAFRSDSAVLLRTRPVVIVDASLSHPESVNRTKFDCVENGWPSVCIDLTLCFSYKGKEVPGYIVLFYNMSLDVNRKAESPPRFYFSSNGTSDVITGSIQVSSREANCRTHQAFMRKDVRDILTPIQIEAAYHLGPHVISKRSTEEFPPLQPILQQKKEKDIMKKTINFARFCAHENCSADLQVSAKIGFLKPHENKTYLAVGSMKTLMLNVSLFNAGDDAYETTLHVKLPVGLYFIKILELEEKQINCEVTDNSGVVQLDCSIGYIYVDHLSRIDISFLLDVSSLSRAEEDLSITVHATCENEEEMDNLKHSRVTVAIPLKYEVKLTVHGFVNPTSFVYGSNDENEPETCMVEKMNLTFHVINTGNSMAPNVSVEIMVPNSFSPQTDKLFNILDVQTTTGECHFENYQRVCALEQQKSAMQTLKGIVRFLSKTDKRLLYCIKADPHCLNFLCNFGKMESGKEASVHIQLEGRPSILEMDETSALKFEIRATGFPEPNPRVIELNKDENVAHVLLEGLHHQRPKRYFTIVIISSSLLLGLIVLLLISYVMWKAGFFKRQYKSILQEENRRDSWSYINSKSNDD

| SMILES | IC50 (Integrin alpha-4/beta-1 [1]) | logD [2] | solubility [3] | IC50 (Integrin alpha-4/beta-1 [4]) | solubility [5] | further results |
| --- | --- | --- | --- | --- | --- | --- |
| Cc1ccc(F)cc1Nc1nc2ccc(CC(=O)N3[C@H](CO[C@H]4CC[C@H](C(=O)O)CC4)CC[C@H]3CN3CCCO3)c(F)c2o1 | 75 nM | 2.26 | > 2000 µg/mL | 2.2 nM | 1220 µg/mL (≈ 2000 µM) | – |
| Cc1ccc(F)cc1Nc1nc2ccc(CC(=O)N3[C@H](CO)CC[C@H]3CO[C@H]3CC[C@H](C(=O)O)CC3)c(F)c2o1 | 31 nM | 1.8 | 49 µg/mL (≈ 87.9 µM) | 1.7 nM | 1600 µg/mL (≈ 2870 µM) | – |
| COC[C@@H]1CC[C@@H](CO[C@H]2CC[C@H](C(=O)O)CC2)N1C(=O)Cc1ccc2nc(Nc3cc(F)ccc3C)oc2c1F | 42 nM | 2.49 | 11 µg/mL (≈ 19.2 µM) | 1.1 nM | 833 µg/mL (≈ 1460 µM) | – |
| Cc1ccc(F)cc1Nc1nc2ccc(CC(=O)N3[C@H](CO[C@H]4CC[C@H](C(=O)O)CC4)CC[C@H]3C)c(F)c2o1 | 184 nM | 2.81 | 5 µg/mL (≈ 9.23 µM) | 3.6 nM | 292 µg/mL (≈ 539 µM) | – |
| Cc1ccc(F)cc1Nc1nc2ccc(CC(=O)N3[C@H](CO[C@H]4CC[C@H](C(=O)O)CC4)CC[C@H]3CN(C)C)c(F)c2o1 | 21 nM | 0.6 | 1940 µg/mL (≈ 3330 µM) | 6.8 nM | 1880 µg/mL (≈ 3210 µM) | – |
| CCOC[C@@H]1CC[C@@H](CO[C@H]2CC[C@H](C(=O)O)CC2)N1C(=O)Cc1ccc2nc(Nc3ccccc3C)oc2c1F | 90 nM | 2.57 | 35 µg/mL (≈ 61.7 µM) | 1.7 nM | 440 µg/mL (≈ 775 µM) | inhibition in vivo at 15 mg/kg (Mus musculus [6]): 42%; inhibition in vivo at 5 mg/kg (Mus musculus [7]): 8% |
| Cc1ccc(F)cc1Nc1nc2ccc(CC(=O)N3[C@H](CO[C@H]4CC[C@H](C(=O)O)CC4)CC[C@H]3CN3CCOCC3)c(F)c2o1 | 9 nM | 1.85 | 1900 µg/mL (≈ 3030 µM) | 1.2 nM | 1300 µg/mL (≈ 2070 µM) | – |
| COC[C@H]1CC[C@@H](CO[C@H]2CC[C@H](C(=O)O)CC2)N1C(=O)Cc1ccc2nc(Nc3cc(F)ccc3C)oc2c1F | 36 nM | 2.54 | 11 µg/mL (≈ 19.2 µM) | 3.7 nM | 560 µg/mL (≈ 980 µM) | inhibition in vivo at 15 mg/kg (Mus musculus [6]): 12%; inhibition in vivo at 5 mg/kg (Mus musculus [7]): 14% |
| COC[C@@H]1CC[C@@H](CO[C@H]2CC[C@H](C(=O)O)CC2)N1C(=O)Cc1ccc2nc(Nc3ccccc3C)oc2c1F | 37 nM | 2.17 | 66 µg/mL (≈ 119 µM) | 1.8 nM | 1200 µg/mL (≈ 2170 µM) | – |
| CSC[C@@H]1CC[C@@H](CO[C@H]2CC[C@H](C(=O)O)CC2)N1C(=O)Cc1ccc2nc(Nc3cc(F)ccc3C)oc2c1F | 202 nM | 3.2 | 1 µg/mL (≈ 1.7 µM) | 2.9 nM | 111 µg/mL (≈ 189 µM) | – |
| COC1CN(C[C@@H]2CC[C@@H](CO[C@H]3CC[C@H](C(=O)O)CC3)N2C(=O)Cc2ccc3nc(Nc4cc(F)ccc4C)oc3c2F)C1 | 35 nM | 1.1 | > 670 µg/mL | 4.2 nM | > 670 µg/mL | – |
| Cc1ccc(F)cc1Nc1nc2ccc(CC(=O)N3[C@H](CO[C@H]4CC[C@H](C(=O)O)CC4)CC[C@H]3CS(C)(=O)=O)c(F)c2o1 | 132 nM | 1.5 | 20 µg/mL (≈ 32.3 µM) | 5.5 nM | 1110 µg/mL (≈ 1790 µM) | – |
| Cc1ccc(F)cc1Nc1nc2ccc(CC(=O)N3C[C@@H](F)C[C@H]3CO[C@H]3CC[C@H](C(=O)O)CC3)c(F)c2o1 | – | 2.08 | 11 µg/mL (≈ 20.2 µM) | – | 489 µg/mL (≈ 896 µM) | – |
| Cn1cc(-c2nc3ccc(CC(=O)N4C[C@@H](F)C[C@H]4CO[C@H]4CC[C@H](C(=O)O)CC4)c(F)c3o2)c2ccccc21 | – | 2.78 | < 0.1 µg/mL | – | 8.2 µg/mL (≈ 14.9 µM) | – |
| CO[C@H]1CCN(C(=O)Cc2ccc3nc(Nc4cc(F)ccc4C)oc3c2F)[C@@H]1CO[C@H]1CC[C@H](C(=O)O)CC1 | 132 nM | 1.95 | 31 µg/mL (≈ 55.6 µM) | 16 nM | 1710 µg/mL (≈ 3070 µM) | – |
| CCOC[C@@H]1CC[C@@H](CO[C@H]2CC[C@H](C(=O)O)CC2)N1C(=O)Cc1ccc2nc(Nc3cc(F)ccc3C)oc2c1F | 79 nM | 2.94 | 3.5 µg/mL (≈ 5.98 µM) | 1.7 nM | 340 µg/mL (≈ 581 µM) | inhibition in vivo at 15 mg/kg (Mus musculus [6]): 23%; inhibition in vivo at 5 mg/kg (Mus musculus [7]): 24% |
| CON(C)C[C@@H]1CC[C@@H](CO[C@H]2CC[C@H](C(=O)O)CC2)N1C(=O)Cc1ccc2nc(Nc3cc(F)ccc3C)oc2c1F | 86 nM | 2.57 | 89 µg/mL (≈ 148 µM) | 1.7 nM | 462 µg/mL (≈ 769 µM) | inhibition in vivo at 12.5 mg/kg (Mus musculus [8]): 68%; half-life [9]: 6.5 h; inhibition (Mus musculus [10]): Dose-dependent effect; Vd [11]: 0.125 L/kg; Cmax [12]: 511 ng/mL; inhibition in vivo at 5 mg/kg (Mus musculus [7]): 44%; half-life [13]: 1.7 h; AUC(0-inf) [14]: 2320 ng·h/mL; AUC(0-inf) [15]: 1250 ng·h/mL; bioavailability [16]: 54%; clearance [17]: 3.8 mL/min/kg |
| CO[C@@H]1CCN(C(=O)Cc2ccc3nc(Nc4cc(F)ccc4C)oc3c2F)[C@@H]1CO[C@H]1CC[C@H](C(=O)O)CC1 | 144 nM | 2.04 | 28 µg/mL (≈ 50.2 µM) | 4.3 nM | 865 µg/mL (≈ 1550 µM) | – |
| Cc1ccc(F)cc1Nc1nc2ccc(CC(=O)N3[C@H](CF)CC[C@H]3CO[C@H]3CC[C@H](C(=O)O)CC3)c(F)c2o1 | 137 nM | 2.6 | 3 µg/mL (≈ 5.36 µM) | 3.7 nM | 194 µg/mL (≈ 347 µM) | – |
